Assay results from different studies.
Compare with care: the assays were run in different laboratories.
ADRA1B: Alpha-1B adrenergic receptor (ADRA1B, Homo sapiens, UniProt P35368)
Mapk1: Mitogen-activated protein kinase 1 (Mapk1, Mus musculus, UniProt P63085)
PARP3: Protein mono-ADP-ribosyltransferase PARP3 (PARP3, Homo sapiens, UniProt Q9Y6F1)

SMILES | target | read-out | mode | technique | cells | tested at | inhibition
CCN(c1cc(C#CCN2CCOCC2)cc(C(=O)NCc2c(C)cc(C)[nH]c2=O)c1C)[C@H]1CC[C@H](N(C)CCOC)CC1 | Histone-lysine N-methyltransferase NSD3 (NSD3, Homo sapiens, UniProt Q9BZ95) | enzyme activity | inhibitor |  |  | 1 µM | 16%
Ic1cccc2cnccc12 | ADP-ribosyl cyclase/cyclic ADP-ribose hydrolase 1 (CD38, Homo sapiens, UniProt P28907) | enzyme activity | inhibitor |  |  | 10 µM | 0%
CCN1CCN(Cc2ccc(NC(=O)c3ccc(C)c(Oc4ccnc5[nH]ccc45)c3)cc2C(F)(F)F)CC1 | Microtubule-associated serine/threonine-protein kinase 4 (MAST4, Homo sapiens, UniProt O15021) | target engagement in cells | inhibitor | chemoproteomics | Huh-7 | 10 µM | -28.8%
O=C1N=C(N2CCCCN2)S/C1=C\c1ccc(F)cc1O | Corticotropin-releasing factor receptor 1 (CRHR1, Homo sapiens, UniProt P34998) | ligand displacement |  | radioligand |  | 10 µM | < 10%
CCCNc1nc2ccccc2n1Cc1ccc(Cl)cc1 | ADRA1B | ligand displacement |  |  |  | 10 µM | 16.1%
Cn1cnc(Br)c1C1=CN(c2ncnc3[nH]cnc23)CCS1 | Myosin-IIIa (MYO3A, Homo sapiens, UniProt Q8NEV4) | enzyme activity | inhibitor | radiometric |  | 2 µM | 29.9%
CCN(CC)CCNC(=O)c1c(C)[nH]c(/C=C2\C(=O)Nc3ccc(F)cc32)c1C | Mapk1 | enzyme activity | inhibitor |  |  | 10 µM | -14%
COc1ccc2c(c1)C(CC(=O)O)=C/C2=C\c1ccc(SC)cc1 | Prostaglandin G/H synthase 2 (Ptgs2, Mus musculus, UniProt Q05769) | enzyme activity | inhibitor |  |  | 4 µM | 8%
CN(C)C1CCN(CC#Cc2nn(C3CCCC3)c3nc(NCc4ccccc4)ncc23)C1 (stereo not drawn) | Macrophage colony-stimulating factor 1 receptor (CSF1R, Homo sapiens, UniProt P07333) | enzyme activity | inhibitor | FRET |  | 1 µM | 82%
Cc1ccc(Nc2nccc(N(C)c3ccc4c(C)n(C)nc4c3)n2)cc1S(N)(=O)=O | Mapk1 | enzyme activity | inhibitor |  |  | 10 µM | 3%
Nc1ccc2c(c1)CCCn1nnnc1-2 | PARP3 | enzyme activity | inhibitor |  |  | 10 µM | 0%
CC/C(=N\NC(=O)NCc1cccc(O)c1)c1ccc(O)c(C)c1O | cAMP-dependent protein kinase catalytic subunit gamma (PRKACG, Homo sapiens, UniProt P22612) | enzyme activity | inhibitor |  |  | 0.1 µM | 91%
O=C1NCCCc2c(O)cccc21 | PARP3 | enzyme activity | inhibitor |  |  | 10 µM | 20%
COc1cc(NC(C)=O)c(Cl)cc1C(=O)Nc1nccs1 | ADRA1B | cell-free assay |  |  |  | 10 µM | 4.3%
O=C1CCCc2ccc(F)cc2N1 | PARP3 | enzyme activity | inhibitor |  |  | 10 µM | 0%
CCN(CC)c1ccc(C2Nc3ccc(C(=O)c4ccccc4)cc3NC3=C2C(=O)CC(C)(C)C3)cc1 (stereo not drawn) | ADRA1B | ligand displacement |  | radioligand |  | 10 µM | -5%
O=C1CCCc2c(O)cccc2N1 | PARP3 | enzyme activity | inhibitor |  |  | 10 µM | 0%
CNC(=O)c1cc2c(Oc3ccc(NC(=O)C4(C(=O)Nc5ccc(F)cc5)CC4)cc3)ccnc2cc1OC | Hepatocyte growth factor receptor (MET, Homo sapiens, UniProt P08581, Y1230H) | enzyme activity | inhibitor | radiometric |  | 1 µM | 99%
